Experimental data pooled from the literature.
Lines come from different studies, so protocols differ.
Target: Serine/threonine-protein kinase 16 (STK16, Homo sapiens, UniProt O75716)

| SMILES | test | setting | measurement | result |
| --- | --- | --- | --- | --- |
| COc1ncccc1-c1cnn2ccc(N3CCN(C(=O)OC(C)C)CC3)nc12 | binding, competition with immobilised ligand | 1 µM | remaining binding | 55% |
| CC(C)(C)c1cc(C=C(C#N)C#N)cc(Br)c1O | enzyme activity, inhibitor | 0.5 µM | remaining activity | 99.2% |
| Nc1ncc(-c2nc(N3CCOCC3)nc(N3CCOCC3)n2)c(C(F)F)n1 | binding, competition with immobilised ligand | 10 µM | remaining binding | 56% |
| O=c1[nH]c2ccccc2n1C1CCN(Cc2ccc(-c3[nH]c4cc5ncnc5cc4nc3-c3ccccc3)cc2)CC1 | cell-free assay | 0.5 µM | remaining signal | 99.5% |
| COc1cc(Nc2ncc(F)c(Nc3ccc4c(n3)NC(=O)C(C)(C)O4)n2)cc(OC)c1OC | binding, competition with immobilised ligand | 10 µM | inhibition | 100% |
| Cn1cc(-c2cc(F)cc(N3CCn4c(cc5c4CCCC5)C3=O)c2CO)cc(Nc2ccc(N3CCN(C4COC4)CC3)cn2)c1=O | enzyme activity, inhibitor | 0.1 µM | inhibition | 10% |
| Cc1nn(C)cc1-c1nc2c(N3CCN(Cc4ccc(Cl)cc4)CC3)c(Cl)cnc2[nH]1 | binding, competition with immobilised ligand | 1 µM | remaining binding | 18% |
| Cn1cc(-c2cccc(N3CCc4c(sc5c4CC(C)(C)C5)C3=O)c2CO)cc(Nc2ccncn2)c1=O | enzyme activity, inhibitor | 1 µM | inhibition | -3% |
| Cn1cncc1[C@@](O)(COc1ccc(C#N)cc1-c1ccc(OC(F)(F)F)cc1)c1ccc(C#N)cc1 | cell-free assay, competition with immobilised ligand | 1 µM | remaining binding | 99% |
